Sampled rows, rich in hits. Any-hit rate of the full collection: about 3.7%.
AHR act: activates the human aryl hydrocarbon receptor; hit rate 2.5% among 320,000; P35869; AHR-responsive luciferase reporter cells, luminescence; activation, % at 5 µM; AID 2796; in the data active = activation above about 47%;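 also: 0% = vehicle wells and 100% = reference agonist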
Target sequence (P35869 whole entry, looked up): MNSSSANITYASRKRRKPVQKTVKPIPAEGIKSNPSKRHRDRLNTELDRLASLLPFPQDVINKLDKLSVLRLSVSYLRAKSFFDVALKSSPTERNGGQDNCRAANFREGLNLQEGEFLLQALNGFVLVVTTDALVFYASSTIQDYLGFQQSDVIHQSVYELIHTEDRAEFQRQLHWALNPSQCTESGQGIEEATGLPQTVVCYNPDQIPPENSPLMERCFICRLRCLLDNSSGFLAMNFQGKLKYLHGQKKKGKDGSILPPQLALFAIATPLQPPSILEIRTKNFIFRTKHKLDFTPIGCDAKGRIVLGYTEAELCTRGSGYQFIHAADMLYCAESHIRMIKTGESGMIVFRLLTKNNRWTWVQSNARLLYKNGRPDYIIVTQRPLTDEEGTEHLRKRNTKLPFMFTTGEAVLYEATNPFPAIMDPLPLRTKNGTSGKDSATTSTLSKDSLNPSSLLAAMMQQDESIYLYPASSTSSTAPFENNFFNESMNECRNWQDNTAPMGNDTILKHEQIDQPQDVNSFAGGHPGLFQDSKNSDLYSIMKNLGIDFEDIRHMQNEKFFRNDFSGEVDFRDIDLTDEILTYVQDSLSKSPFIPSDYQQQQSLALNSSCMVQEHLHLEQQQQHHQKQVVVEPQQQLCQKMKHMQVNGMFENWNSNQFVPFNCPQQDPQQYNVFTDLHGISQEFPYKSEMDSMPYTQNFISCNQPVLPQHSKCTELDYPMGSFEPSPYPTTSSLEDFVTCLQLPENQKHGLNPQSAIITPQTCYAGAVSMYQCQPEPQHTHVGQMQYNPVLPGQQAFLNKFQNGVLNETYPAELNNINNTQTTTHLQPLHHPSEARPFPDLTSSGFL
SR-BI HDL uptake: inhibitors of mouse SR-BI mediated HDL lipid uptake; AID 488896; hit rate 0.96% among 320,000; ldlA[mSR-BI] CHO cells, DiI-HDL uptake fluorescence, 3 h; Q61009; inhibition, % at 12.5 µM;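 active = mean replicate inhibition of at least 70% and a set share of replicates each scoring 70 or more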;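 also: 0% = median of neutral control wells and 100% = median of positive control wells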
FXN GAA850 act: frataxin GAA850 promoter activation | activation, % at 6 µM | AID 540364 | hit rate 0.56% among 360,000 | HEK293 lucGAA850 FXN promoter luciferase reporter, 24 h; percent of 10 µM SAHA response;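 active = activation above the average of all compounds screened plus 3 SD, cutoff fixed separately per campaign, cut at about 7.5% in these data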;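 also: 0% = DMSO wells and 100% = 10 µM SAHA wells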
SR-BI uptake up: SR-BI HDL lipid transfer activation; hit rate 0.096% among 320,000; activation, % at 12.5 µM; CHO ldlA[mSR-BI] cells, DiI-HDL uptake fluorescence, 3 h; 100 = double the neutral-control signal; AID 504775;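 active = mean replicate activation of at least 60% and every replicate at or above 60%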;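 also: 0% = median plate neutral-control signal and 100% = twice that signal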
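System: LDL receptor-deficient CHO ldlA cells overexpressing murine SR-BI | Timing: 3 h uptake period with compound, 37 °C | Medium: HEPES-buffered (25 mM, pH 7.4) F12 plus 0.5% BSA | Dosing: Single-point compound dose | Signal: Bottom-read fluorescence, 550/595 nm | Read-out: Retained DiI signal reflecting DiI-HDL uptake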
JMJD2C inh: human JMJD2C demethylase inhibition | Q9H3R0 | GST-JMJD2C(1-420) H3K9me3 demethylation, DELFIA europium | inhibition, % at 2.35 µM | hit rate 0.069% among 330,000;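 active = more than half of a compound's replicate wells show inhibition beyond 50%, single wells judged on their own value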;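 also: signal counts dimethyl H3K9 product captured on neutravidin plate; 0% = median of DMSO wells and 100% = 0.3 times that DMSO median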
Numbers without * were called inactive; ? = inconclusive; . = no result shown.

SMILES | AHR act | SR-BI HDL uptake | FXN GAA850 act | SR-BI uptake up | JMJD2C inh
CC(=O)Nc1ccc(S(=O)(=O)N(C)CC(=O)OCC(=O)N2CCCCCC2)cc1 | 1 | -14 | 3 | 14 | 2
COc1cccc(C(=O)NCc2ccc3c(c2)OCO3)c1OC | . | 5 | 3 | -5 | 12
Cc1ccc(OCC(O)CNC(C)c2ccccc2)cc1C (configuration not stated) | 0 | 30 | 2 | -30 | 0
Cc1ccc(CNS(=O)(=O)c2c(C(=O)N3CCCCCC3)c(C)n(C)c2C)cc1 | 0 | -7 | 0 | 7 | -3
CCCc1nc(C(C)(C)O)c(C(=O)O)n1Cc1ccc(-c2ccccc2-c2nn[nH]n2)cc1 | -3 | . | . | . | 8
COc1ccc(C(=O)NC2CC(C)(C)NC(C)(C)C2)cc1S(=O)(=O)N1CCOCC1 | . | . | 4 | . | .
O=[N+]([O-])c1ccc(N/N=C/c2ccc[nH]2)cc1 | 61* | 33 | 5 | -33 | 1
Cc1cc(C)nc(-n2cc(C(=O)c3cc(F)ccc3O)cn2)n1 | 53* | -22 | 1 | 22 | -4
COc1ccccc1-c1ccc2c(c1)C(C)(Cc1ccccc1C#N)C(=O)N2 (configuration not stated) | . | . | 7 | . | .
CN(C)C(=O)N1CCN(C(=O)N2CCOCC2)CC1 | 2 | -75 | 1 | 75* | 2
O=[N+]([O-])c1ccccc1S(=O)(=O)Nc1ccc(S(=O)(=O)N2CCCC2)cc1 | 0 | -16 | -1 | 16 | -4
O=C(N/N=C/c1c[nH]c2ccccc12)c1ccc2c(c1)OCCO2 | 48* | 5 | -2 | -5 | 2
O=[N+]([O-])c1ccc(-c2cn(-c3ccccc3)c(=S)[nH]2)cc1 | 47* | -9 | 7 | 9 | -4
O=C(Nc1ccc2c(c1)OCO2)c1c[nH]c(=O)n(-c2ccc(F)cc2)c1=O | 55* | -1 | 2 | 1 | 1
COC(=O)C/C=C/[C@@H](C)[C@@H](/C=N/OCC[C@@H]1C=C[C@H](OC(C)=O)[C@@H](COC(C)=O)O1)NS(=O)(=O)c1ccc(C)cc1 | 0 | . | . | . | -4
COc1ccccc1CC(=O)Nc1ccc2[nH]ncc2c1 | 5 | 1 | -2 | -1 | 4
COc1ccccc1N=Nc1ccc(N)c(C)c1 | 60* | 30 | -4 | -30 | 3
Cn1ncc(Br)c1C(=O)Nc1ccc(Cl)cn1 | 65* | 5 | 2 | -5 | 1
COc1cc(OC)cc(C(=O)Nc2ccccc2N2CCOCC2)c1 | 61* | 34 | 0 | -34 | 2
O=C(NNC(=O)c1c(O)c2ccccc2[nH]c1=O)c1ccccc1Br | 10 | -2 | 1 | 2 | 2
O=[N+]([O-])c1cccc(-c2cn(-c3ccccc3)c(=S)[nH]2)c1 | 74* | 28 | 3 | -28 | 16
COc1ccc(C(=O)Nc2nnc(C(F)(F)F)s2)cc1 | 59* | -5 | 3 | 5 | 3
O=C(NCc1ccccc1)C1c2ccccc2Oc2ccccc21 | 2 | -27 | 1 | 27 | -6
COc1cccc(NC(=O)c2cc3cccc(OC)c3o/c2=N\O)c1 | 63* | . | . | . | -6
S=C(Nc1cccc(Br)c1)c1ccccc1 | 79* | -3 | 4 | 3 | 1
SMILES | AHR act | SR-BI HDL uptake | FXN GAA850 act | SR-BI uptake up | JMJD2C inh
COc1cc(NC(=O)c2cccc([N+](=O)[O-])c2)ccc1NC(=O)c1cc2ccccc2o1 | 4 | 49 | 2 | -49 | 6
CCOC(=O)c1[nH]c2ccc(OC)cc2c1NC(=O)c1ccc2c(c1)OCO2 | 16 | 53 | -1 | -53 | 5
N#Cc1ccc(OCC(=O)n2cc(C(=O)c3cc(Cl)cc(Cl)c3O)cn2)cc1 | 70* | . | . | . | 6
Cc1ccc(Cl)c2sc(NC(=O)C3=COCCO3)nc12 | 58* | 42 | 2 | -42 | 6
COc1cccc(CNC(=O)CCc2nc3cc(S(=O)(=O)N4CCOCC4)ccc3n2C)c1 | 0 | -12 | 4 | 12 | -4
COc1cc(NC(=O)c2cccc(C)c2)ccc1NC(=O)c1cc2ccccc2o1 | 26 | 85* | -2 | -85 | 14
CSCCC(NC(=O)C1CCC(C)CC1)C(=O)NCCN1CCC(C)CC1 (configuration not stated) | -1 | . | 4 | . | 1
C=CCNC(=S)Nc1c(C(=O)OC)[nH]c2cc(OC)ccc12 | 77* | 15 | 1 | -15 | 2
O=C(Nc1ccccc1)c1ccc(-c2ccc([N+](=O)[O-])cc2)o1 | 37 | . | 4 | . | 10
Cc1cc(C)n(Cc2ccc(C(=O)N/N=C/c3ccc(-c4ccc([N+](=O)[O-])cc4)o3)o2)n1 | 18 | 104* | 0 | -103 | -37
O=C(CC1SC(=O)N(Cc2cccc3ccccc23)C1=O)Nc1nccs1 (configuration not stated) | 71* | 20 | 0 | -19 | -4
COc1cc(Cl)ccc1NC(=O)COc1ccccc1C(=O)NN | 77* | 28 | 3 | -28 | -21
CCN(CC)c1ccc(/C=N/NC(=O)c2ccoc2C)c(O)c1 | -6 | 100* | 2 | -100 | -5
Cc1ccc(C)c(-c2csc(-c3cccnc3)n2)c1 | -1 | 5 | 0 | -5 | -4
COC(=O)c1ccc(COc2ccc(CNCc3ccc(Cl)cc3)cc2)cc1 | 1 | . | 4 | . | 47
CCN(CC)c1ccc(NC(=O)c2[nH]c(C)c(C(C)=O)c2C)c(C)c1 | 2 | 52 | -2 | -52 | ?
O=C(Nc1ccc(Nc2ccccc2)cc1)c1cc([N+](=O)[O-])ccc1Cl | -5 | 17 | -6 | -17 | 6
Cc1c(C(=O)N2CCN(c3ccc(F)cc3)CC2)sc2nc3n(c(=O)c12)CCC3 | -2 | 13 | 1 | -13 | -11
COc1ccc(C(=O)/C=C2/C(=O)Nc3ccccc32)c(OC)c1 | 17 | . | 1 | . | -37
COc1cc(C(=O)NNC(=O)CSc2nnc3ccccn23)cc(OC)c1OC | 0 | -12 | 1 | 12 | 12
CS(=O)(=O)N1CCN(c2ccccc2NC(=O)c2ccc(Cl)cc2)CC1 | 79* | 46 | -1 | -46 | 1
COc1ccc(NC(=O)C(=O)c2cn(CC(=O)N3CCCC3)c3ccccc23)cc1OC | 14 | 80* | -1 | -80 | -3
Cc1nc2ccc(C(=O)Nc3cccc([N+](=O)[O-])c3)cc2s1 | -5 | 74* | 5 | -74 | 2
O=C1CC(=O)N(Cc2ccco2)C(=S)N1 | 1 | 0 | -2 | 0 | 1
COc1ccc(C)cc1NC(=O)CN1C(=O)C2CC=CCC2C1=O (configuration not stated) | 1 | -3 | 0 | 3 | 0
CCNC(=O)CC1C(=O)N(c2cccc(C)c2)C(=O)N1CCC(C)C (configuration not stated) | 0 | -26 | -1 | 26 | -5
